Broadly, the IC50 is the point on the concentration scale where inhibition reaches its midpoint.

Active and inactive are the calls of the source. The calls are words filed in the database; no cut-off is given here.

For one experiment, the target named is T1, Histone deacetylase 8 (Homo sapiens, UniProt Q9BY41).
T1 sequence (Q9BY41 whole entry): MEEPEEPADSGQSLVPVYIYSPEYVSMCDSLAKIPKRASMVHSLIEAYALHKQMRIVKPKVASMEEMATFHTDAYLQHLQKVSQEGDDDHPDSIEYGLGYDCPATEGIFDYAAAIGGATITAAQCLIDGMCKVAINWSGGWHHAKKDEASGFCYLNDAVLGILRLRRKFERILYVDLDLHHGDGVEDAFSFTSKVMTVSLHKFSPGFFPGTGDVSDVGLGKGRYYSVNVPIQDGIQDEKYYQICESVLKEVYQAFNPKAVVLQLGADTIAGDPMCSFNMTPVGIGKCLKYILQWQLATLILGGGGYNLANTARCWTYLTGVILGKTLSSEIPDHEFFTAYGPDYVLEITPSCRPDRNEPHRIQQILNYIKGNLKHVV
Kind of experiment: Inhibition of C-terminal His-tagged recombinant human HDAC8 expressed in baculovirus infected insect cells using RHK(Ac)K(Ac)AMC as substrate by fluorescence-based assay.

Another experiment is filed under the species Homo sapiens. Kind of experiment: Inhibition of HDAC6/chymotrypsin-like activity of 20S proteasome in human HL60 cells assessed as increase in cleaved PARP expression at 0.1 to 10 uM after 24 hrs by immunoblot assay. The format is cell-based. Put shortly: (§1)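 Cells exposed for 24 h at indicated concentrations; lysates immunoblotted for acetyl-α-tubulin, acetyl-histone H3, PARP, with GAPDH as loading control.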
For orientation: In western blotting, separated proteins are transferred to a membrane and probed.

For another experiment, the system named is SUP-B15. Kind of experiment: Inhibition of HDAC6/chymotrypsin-like activity of 20S proteasome in imatinib-resistant human SUP-B15 cells assessed as increase in cleaved PARP expression at 0.1 to 10 uM after 24 hrs by immunoblot assay. The format is cell-based. Put shortly: as §1
Experiment [1] deals with SEM cells. Put plainly: Inhibition of HDAC6/chymotrypsin-like activity of 20S proteasome in human SEM cells assessed as increase in p62 protein expression at 0.1 to 10 uM after 18 hrs by Western blot assay. The format is cell-based. Summed up:
(§2)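 Cells treated 18 h at indicated concentrations; lysates analysed by western blot for heat shock (Grp94, HSP70, HSP40, HSP27), UPR (BIP, ATF4, ATF6, pJNK) and autophagy (LC3B, p62) proteins.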

For experiment [2], the system named is SEM cells. Kind of experiment: Inhibition of HDAC6/chymotrypsin-like activity of 20S proteasome in human SEM cells assessed as decrease in aggresome accumulation at IC50 to 2 times IC50 after 18 hrs by fluorescence microscopic method. The format is cell-based. Summed up: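 Cells treated 18 h, then stained with a proteostat aggresome dye plus DNA stain. Imaged by fluorescence microscopy (63X objective) or analysed by FACS, with aggresome propensity factor from relative mean fluorescence intensity.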

Experiment [3] has as its system SEM cells. Put plainly: Inhibition of HDAC6/chymotrypsin-like activity of 20S proteasome in human SEM cells assessed as increase in ATF6 protein expression at 0.1 to 10 uM after 18 hrs by Western blot assay. The class given is cell-based. Summed up: as §2
The subject of another experiment is KCL-22. Kind of experiment: Cytotoxicity against imatinib-resistant human KCL22 cells after 72 hrs by CellTiter-Glo luminescent cell viability assay. The format is functional, cell-based. The conditions noted are these: KCL-22, 72 h. Summed up:
(§3)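 Inhibitors dispensed in increasing concentrations (50 nM–25 μM) and cells exposed 72 h. Viability read by ATP-dependent luminescence (CellTiter-Glo). Raw data normalized to controls. IC50 obtained by sigmoid dose–response fit with non-linear regression.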
In general terms: ATP-based viability assays read luminescence as a measure of living cells.

The next experiment addresses Histone deacetylase 2 (Homo sapiens, UniProt Q92769). Kind of experiment: Inhibition of C-terminal GST-tagged recombinant human HDAC2 expressed in baculovirus infected insect cells using RHKK(Ac)AMC as substrate by fluorescence-based assay.
The target of experiment [4] is T2, Proteasome Macropain subunit MB1 (Homo sapiens, UniProt P28074).
T2 sequence (P28074 whole entry): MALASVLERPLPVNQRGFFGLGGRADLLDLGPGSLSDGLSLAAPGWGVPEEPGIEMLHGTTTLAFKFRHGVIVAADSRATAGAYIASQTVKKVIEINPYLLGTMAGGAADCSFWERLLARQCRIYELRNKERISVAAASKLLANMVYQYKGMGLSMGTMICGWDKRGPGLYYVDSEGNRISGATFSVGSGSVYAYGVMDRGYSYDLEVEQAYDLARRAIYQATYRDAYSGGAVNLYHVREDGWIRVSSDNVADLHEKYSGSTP
Put plainly: Inhibition of chymotrypsin-like activity of 20S proteasome in human SEM cells using Suc-LLVY aminoluciferin as substrate after 2 hrs by proteasome-Glo assay. The format is cell-based.

Experiment [5] relates to SEM cells. Put plainly: Cytotoxicity against human SEM cells after 72 hrs by CellTiter-Glo luminescent cell viability assay. The format is functional, cell-based. Summed up:
as §3

For experiment [6], the target named is T3, Proteasome component C5 (Homo sapiens) (UniProt P20618).
T3 sequence (whole entry): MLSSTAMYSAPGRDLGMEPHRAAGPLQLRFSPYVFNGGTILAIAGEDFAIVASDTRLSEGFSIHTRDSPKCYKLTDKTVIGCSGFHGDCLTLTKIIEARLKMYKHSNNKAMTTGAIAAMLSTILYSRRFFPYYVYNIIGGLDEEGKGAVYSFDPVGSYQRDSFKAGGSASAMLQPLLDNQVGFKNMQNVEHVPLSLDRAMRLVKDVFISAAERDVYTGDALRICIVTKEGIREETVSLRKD
Put plainly: Inhibition of caspase-like activity of 20S proteasome in human HL60 cells at 4 nM to 25 uM using Z-nLPnLD-aminoluciferin as substrate after 2 hrs by proteasome-Glo assay. The format is cell-based.

Experiment [7] deals with SEM cells. Kind of experiment: Induction of apoptosis in human SEM cells at IC50 to 2 times IC50 after 48 hrs by annexin V/propidium iodide staining-based FACS analysis relative to control. The class given is functional. Summed up: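 After 48 h treatment at IC50 or 2x IC50, cells double-stained with annexin V and PI and analysed by FACS. Cells scored as living, early apoptotic (annexin V+), late apoptotic (both+) or necrotic (PI+).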
In general terms: A flow cytometer gives signals particle by particle.

Experiment [8] has as its system SEM cells. Put plainly: Inhibition of HDAC6/chymotrypsin-like activity of 20S proteasome in human SEM cells assessed as increase in HSP70 protein expression at 0.1 to 10 uM after 18 hrs by Western blot assay. The class given is cell-based. Summed up:
as §2

In experiment [9] the test system is SEM cells. Kind of experiment: Cell cycle arrest in human SEM cells assessed as reduction in cell levels at G2/M phase at IC50 to 2 times IC50 after 48 hrs by propidium iodide staining-based FACS analysis. The class given is functional.
In experiment [10] the test system is SEM cells. Kind of experiment: Induction of early differentiation of human SEM cells assessed as increase in CD14 expression at IC50 to 2 times IC50 after 72 hrs by FACS analysis. The format is functional, cell-based. Put shortly: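 Surface CD11b and CD14 measured by FACS using fluorochrome-coupled monoclonal antibodies with matched isotype controls, after treatment in liquid medium.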

The target in experiment [11] is T2, Proteasome Macropain subunit MB1. Put plainly: Inhibition of chymotrypsin-like activity of 20S proteasome in imatinib-resistant human SUP-B15 cells using Suc-LLVY aminoluciferin as substrate after 2 hrs by proteasome-Glo assay. The format is cell-based.
In experiment [12] the test system is SEM cells. Put plainly: Reduction of colony forming capacity of human SEM cells at IC50 to 2 times IC50 after 48 hrs. The class given is functional, cell-based. Summed up: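 SEM cells pretreated in liquid medium (methods: 24 h; legend: 48 h), then plated in semisolid methylcellulose-based medium containing compound or control; colonies counted after 14 days.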

Experiment [13] has as its system SEM cells. Put plainly: Inhibition of HDAC6/chymotrypsin-like activity of 20S proteasome in human SEM cells assessed as increase in LC3B protein expression at 0.1 to 10 uM after 18 hrs by Western blot assay. The class given is cell-based. Put shortly:
as §2

Sequence of Histone deacetylase 2 (Q92769 whole entry): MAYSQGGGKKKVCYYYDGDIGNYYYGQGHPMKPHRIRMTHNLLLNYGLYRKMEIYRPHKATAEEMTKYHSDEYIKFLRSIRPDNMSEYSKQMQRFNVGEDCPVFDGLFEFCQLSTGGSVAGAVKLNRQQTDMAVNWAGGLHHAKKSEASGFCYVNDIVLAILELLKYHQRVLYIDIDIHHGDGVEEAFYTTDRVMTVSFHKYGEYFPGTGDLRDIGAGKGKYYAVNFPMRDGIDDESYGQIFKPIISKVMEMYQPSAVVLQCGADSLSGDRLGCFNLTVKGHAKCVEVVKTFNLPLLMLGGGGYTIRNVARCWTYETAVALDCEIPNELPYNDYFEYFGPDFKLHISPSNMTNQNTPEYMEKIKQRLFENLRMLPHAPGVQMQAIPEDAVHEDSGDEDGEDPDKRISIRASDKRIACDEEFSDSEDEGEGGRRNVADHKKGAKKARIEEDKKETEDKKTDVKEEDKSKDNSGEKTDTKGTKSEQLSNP

In the case of `C[C@H](NC(=O)[C@H](CC(=O)NCC(C)(C)C)NC(=O)c1ccc(C(=O)NO)cc1)C(=O)NCc1ccccc1`, the half-inhibitory concentration (IC50) was determined as 530 nM on Histone deacetylase 8; 2580 nM in the experiment with KCL-22; 18000 nM at Histone deacetylase 2; 394 nM in [4]; 890 nM in the experiment with SEM cells [5]; 820 nM in [11]. For the same compound, the inhibition entry in the experiment filed under Homo sapiens, with SUP-B15, with SEM cells [1], in the experiment on SEM cells [2], in the experiment on SEM cells [3] and in the experiment with SEM cells [8] was “Active” in each case. For the same compound, the inhibition result in the experiment with SEM cells [13] was “Active”. Further, the inhibition entry in experiment [6] was “inactive”. Further, the “fold change (FC)” value in the experiment with SEM cells [7] worked out at 5. For the same compound, the result with SEM cells [9], in the experiment on SEM cells [10] and in the experiment with SEM cells [12] was Active.
